In ChEMBL document CHEMBL1125694, “Fluorinated sugar analogues of potential anti-HIV-1 nucleosides” (J Med Chem, 1991):
Active and inactive are the calls of the source. No cut-off for these calls is given here.

Legend:
Assay type in all cases: functional, cell-based
HL-60 [1] = experiment: Inhibition of human promyelocytic leukemic cell (HL-60) by […]-microculture tetrazolium assay
Summary of the method: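 HL-60 cells exposed 4 days to five or six concentrations of each nucleoside, in duplicate. Then PMS-XTT mixture (0.075 mM PMS with 1 mg/mL XTT) added for 6 h at 37 °C. Absorbance at 450 and 630 nm. Median inhibitory concentration (IC50) derived.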

H9 [2] = experiment: Anti-HIV activity in H9 cell line; Not active; details: Homo sapiens
HL-60 [3] = experiment: Inhibition of human promyelocytic leukemic cell (HL-60) trypan blue exclusion assay
Summary of the method: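 HL-60 growth inhibition by trypan blue exclusion, five or six concentrations per nucleoside, in duplicate. Median inhibitory concentration (IC50) derived.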

H9 [4] = experiment: Compound was tested for anti-HIV activity in H9 cell line; Active; details: Homo sapiens
H9 [5] = experiment: Compound was tested for anti-HIV activity in H9 cell line; Not active; details: Homo sapiens
MT4 = experiment: Compound was tested for anti-HIV activity in MT-4 cell line; Not active; details: Homo sapiens

Row | IC50 (HL-60 [1]) | IC50 (HL-60 [3]) | SMILES | Activity (H9 [2]) | Activity (H9 [4]) | Activity (H9 [5]) | Activity (MT4)
1 | > 1000 µM | > 1000 µM | Cc1cn(C2OC(COC(c3ccccc3)(c3ccccc3)c3ccccc3)CC2O)c(=O)[nH]c1=O (centres undefined) | inactive |  |  | 
2 | > 1000 µM | > 1000 µM | Cc1cn2c(nc1=O)O[C@@H]1C[C@H]2O[C@@H]1COS(C)(=O)=O | inactive |  |  | 
3 | > 1000 µM | > 1000 µM | Cc1cn2c(nc1=O)O[C@@H]1C[C@H]2O[C@@H]1CO | inactive |  |  | 
4 | > 1000 µM | > 1000 µM | Cc1cn([C@@H]2O[C@H](COC(c3ccccc3)(c3ccccc3)c3ccccc3)[C@H](O)[C@H]2F)c(=O)[nH]c1=O | inactive |  |  | 
5 |  |  | Cc1cn([C@H]2C[C@H](F)[C@@H](CO)O2)c(=O)[nH]c1=O |  | Active |  | 
6 | > 1000 µM | > 1000 µM | Cc1cn([C@@H]2O[C@H](CO)[C@@H](F)[C@H]2F)c(=O)[nH]c1=O | inactive |  |  | 
7 | > 1000 µM | > 1000 µM | Cc1cn([C@@H]2O[C@H](COC(c3ccccc3)(c3ccccc3)c3ccccc3)[C@H](O)[C@H]2N=[N+]=[N-])c(=O)[nH]c1=O | inactive |  |  | 
8 | > 1000 µM | > 1000 µM | Cc1cn([C@@H]2O[C@H](CO)[C@@H](O)[C@@H]2O)c(=O)[nH]c1=O | inactive |  |  | 
9 | 234 µM | 123 µM | Cc1cn(C2OC(CO)C(F)C2F)c(=O)nc1N (centres undefined) | inactive |  |  | 
10 | > 1000 µM | > 1000 µM | Cc1cn2c(nc1=O)O[C@@H]1[C@H](F)[C@H]2O[C@@H]1COC(=O)c1ccccc1 | inactive |  |  | 
11 | > 1000 µM | > 1000 µM | Cc1cn([C@@H]2O[C@H](CO)C=C2F)c(=O)[nH]c1=O | inactive |  |  | 
12 | > 1000 µM | > 1000 µM | Cc1cn(C2OC(COC(c3ccccc3)(c3ccccc3)c3ccccc3)C(F)C2F)c(=O)[nH]c1=O (centres undefined) | inactive |  |  | 
13 | > 1000 µM | > 1000 µM | Cc1cn2c(nc1=O)O[C@H]1[C@H](OC(=S)n3ccnc3)[C@@H](COC(c3ccccc3)(c3ccccc3)c3ccccc3)O[C@H]12 | inactive |  |  | 
14 | > 1000 µM | > 1000 µM | Cc1cn([C@@H]2O[C@H](CO)[C@@H](OC(c3ccccc3)(c3ccccc3)c3ccccc3)[C@H]2OC(c2ccccc2)(c2ccccc2)c2ccccc2)c(=O)[nH]c1=O |  |  | inactive | 
15 | > 1000 µM | > 1000 µM | Cc1cn(C2OC(COC(c3ccccc3)(c3ccccc3)c3ccccc3)C(F)C2N=[N+]=[N-])c(=O)[nH]c1=O (centres undefined) | inactive |  |  | 
16 | > 1000 µM | > 1000 µM | Cc1cn(C2OC(COC(=O)c3ccccc3)C(F)C2F)c(=O)[nH]c1=S (centres undefined) | inactive |  |  | 
17 | > 1000 µM | > 1000 µM | Cc1cn(C2OC(COC(c3ccccc3)(c3ccccc3)c3ccccc3)C(F)C2O)c(=O)[nH]c1=O (centres undefined) | inactive |  |  | 
18 | > 1000 µM | > 1000 µM | Cc1cn([C@@H]2O[C@H](COC(=O)c3ccccc3)[C@@H](OS(C)(=O)=O)[C@@H]2F)c(=O)[nH]c1=O | inactive |  |  | 
19 | > 1000 µM | > 1000 µM | Cc1cn(C2OC(CO)C[C@@H]2F)c(=O)[nH]c1=O (some centres undefined) | inactive |  |  | 
20 | > 1000 µM | > 1000 µM | Cc1cn(C2OC(COC(c3ccccc3)(c3ccccc3)c3ccccc3)C(N=[N+]=[N-])C2O)c(=O)[nH]c1=O (centres undefined) | inactive |  |  | 
21 | > 1000 µM | > 1000 µM | Cc1cn2c(nc1=O)O[C@@H]1[C@H](F)[C@H]2O[C@@H]1COC(c1ccccc1)(c1ccccc1)c1ccccc1 | inactive |  |  | 

Row | IC50 (HL-60 [1]) | IC50 (HL-60 [3]) | SMILES | Activity (H9 [2]) | Activity (H9 [4]) | Activity (H9 [5]) | Activity (MT4)
22 | > 1000 µM | > 1000 µM | Cc1cn2c(nc1=O)OC1CC(COC(c3ccccc3)(c3ccccc3)c3ccccc3)OC12 (centres undefined) | inactive |  |  | 
23 |  |  | Cc1cn([C@@H]2O[C@H](CO)[C@@H](N=[N+]=[N-])[C@@H]2F)c(=O)[nH]c1=O | inactive |  |  | inactive
24 | > 1000 µM | > 1000 µM | Cc1cn([C@@H]2O[C@H](COC(c3ccccc3)(c3ccccc3)c3ccccc3)[C@@H]3O[C@@H]32)c(=O)[nH]c1=O | inactive |  |  | 
25 | > 1000 µM | > 1000 µM | Cc1cn([C@@H]2O[C@H](COC(=O)c3ccccc3)[C@@H](O)[C@@H]2F)c(=O)[nH]c1=O | inactive |  |  | 
26 | > 1000 µM | > 1000 µM | Cc1cn([C@@H]2O[C@H](CO)C[C@H]2F)c(=O)[nH]c1=O | inactive |  |  | 
27 | > 1000 µM | > 1000 µM | Cc1cn([C@@H]2O[C@H](CO)C[C@H]2F)c(=O)nc1N | inactive |  |  | 
28 | > 1000 µM | > 1000 µM | Cc1cn([C@@H]2O[C@H](COC(c3ccccc3)(c3ccccc3)c3ccccc3)[C@@H](OS(C)(=O)=O)[C@@H]2F)c(=O)[nH]c1=O | inactive |  |  | 
29 | > 1000 µM | > 1000 µM | Cc1cn([C@@H]2O[C@H](COC(c3ccccc3)(c3ccccc3)c3ccccc3)[C@@H](OS(C)(=O)=O)[C@H]2OS(C)(=O)=O)c(=O)[nH]c1=O | inactive |  |  | 
30 | > 1000 µM | > 1000 µM | Cc1cn2c(nc1=O)O[C@H]1[C@H](O)[C@@H](COC(c3ccccc3)(c3ccccc3)c3ccccc3)O[C@H]12 | inactive |  |  | 
31 |  |  | Nc1ccn([C@@H]2O[C@H](CO)C[C@@H]2F)c(=O)n1 |  | Active |  | 
32 | > 1000 µM | > 1000 µM | Cc1cn(C2OC(COC(c3ccccc3)(c3ccccc3)c3ccccc3)CC2F)c(=O)nc1N (centres undefined) | inactive |  |  | 
33 | > 1000 µM | > 1000 µM | Cc1cn(C2OC(COC(c3ccccc3)(c3ccccc3)c3ccccc3)C(N=[N+]=[N-])C2F)c(=O)[nH]c1=O (centres undefined) | inactive |  |  | 
34 | > 1000 µM | > 1000 µM | Cc1cn([C@@H]2O[C@H](COC(c3ccccc3)(c3ccccc3)c3ccccc3)C[C@H]2F)c(=O)[nH]c1=O | inactive |  |  | 
35 | > 1000 µM | > 1000 µM | Cc1cn([C@@H]2O[C@H](CO)[C@@H](N=[N+]=[N-])[C@H]2F)c(=O)[nH]c1=O | inactive |  |  | 
36 | > 1000 µM | > 1000 µM | Cc1cn(C2OC(COC(=O)c3ccccc3)C(F)C2F)c(=O)[nH]c1=O (centres undefined) | inactive |  |  | 
37 | > 1000 µM | > 1000 µM | Cc1cn([C@@H]2O[C@H](CO)[C@@H](F)[C@@H]2F)c(=O)[nH]c1=O | inactive |  |  | 
38 | > 1000 µM | > 1000 µM | Cc1cn([C@@H]2O[C@H](CO)[C@@H](O)[C@@H]2F)c(=O)[nH]c1=O [5-METHYL-2'-FLUOROARAURACIL] | inactive |  |  | 
39 | > 1000 µM | > 1000 µM | Cc1cn([C@H]2C[C@H](OS(C)(=O)=O)[C@@H](COS(C)(=O)=O)O2)c(=O)[nH]c1=O | inactive |  |  | 
40 | > 1000 µM | > 1000 µM | CC(=O)OCC1OC(n2cc(C)c(=O)[nH]c2=O)CC1F (centres undefined) | inactive |  |  | 
41 | > 1000 µM | > 1000 µM | Cc1cn(C2OC(COC(c3ccccc3)(c3ccccc3)c3ccccc3)CC2F)c(=O)nc1-n1cncn1 (centres undefined) | inactive |  |  | 
42 | > 1000 µM | > 1000 µM | Cc1cn(C2CC(F)C(COS(C)(=O)=O)O2)c(=O)[nH]c1=O (centres undefined) | inactive |  |  | 

Row | SMILES | IC50 (HL-60 [1]) | IC50 (HL-60 [3]) | Activity (H9 [2]) | Activity (H9 [4]) | Activity (H9 [5]) | Activity (MT4)
43 | Cc1cn([C@@H]2O[C@H](CO)[C@@H](F)[C@H]2N=[N+]=[N-])c(=O)[nH]c1=O | > 1000 µM | > 1000 µM | inactive |  |  | 
